Data: ChEMBL document CHEMBL1122631, “2,3,4,4a,5,9b-Hexahydro-1H-indeno[1,2-b]pyridines: potential antidepressants” (J Med Chem, 1984)

Key:
[1] = Acute toxicity in mice, after intraperitoneal administration.; format: organism-based; settings: mouse, in vivo, ip
Procedure, shortened: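 Mice, groups of 10, given compound suspended in 1% methylcellulose ip at 10 mL/kg, then housed with food and water ad libitum. Observed hourly up to 6 h; deaths recorded at 24 and 48 h.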

[2] = Therapeutic index (TI), ratio of LD50 and ED50 (TBZ) in mice after i.p. administration; settings: mouse, in vivo, ip
[3] = test system: Mus musculus; assay: Prevention of tetrabenazine induced ptosis in mice following i.p. administration.; format: functional; settings: ip
Procedure, shortened: (§1)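 Mice given compound ip in 1% methylcellulose (10 mL/kg), 30 min before tetrabenazine 40 mg/kg base ip; solvent+TBZ control per test. Ptosis scored 30 min after TBZ (+1 min) as 100/50/0% (closed/half/open), not normalized.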

[4] = test system: Mus musculus; assay: Prevention of tetrabenazine (TBZ)-induced ptosis in mice after intraperitoneal administration.; format: functional, organism-based; procedure, shortened: as §1

`Cc1ccc([C@@H]2c3ccccc3[C@H]3NCCC[C@@H]23)cc1N` gave an LD50 [1] of 40 mg/kg, a selectivity ratio [2] of 20 and an ED50 [3] of 2 mg/kg.

With `Cc1ccccc1[C@H]1c2ccccc2[C@@H]2[C@H]1CCCN2C` the LD50 [1] was 22 mg/kg and the ED50 [4] was “No activity detected up to a dose of 1/5 LD50 ip in mice”.

In the case of `COc1ccc2c(c1)[C@H](c1ccc(N)cc1)[C@@H]1CCCN[C@H]21`, the LD50 [1] is reported as 50 mg/kg and the ED50 [4] is reported as “No activity detected up to a dose of 1/5 LD50 ip in mice”.

With `Cc1cccc([C@H]2c3ccccc3[C@@H]3[C@H]2CCCN3C)c1` the LD50 [1] was 5 mg/kg and the ED50 [4] was “No activity detected up to a dose of 1/5 LD50 ip in mice”.

In the case of `Cc1ccccc1[C@@H]1c2ccccc2[C@H]2NCCC[C@@H]12`, the LD50 [1] is reported as 80 mg/kg and the ED50 [4] is reported as “No activity detected up to a dose of 1/5 LD50 ip in mice”.

In the case of `Fc1ccccc1[C@H]1c2ccccc2[C@H]2NCCC[C@@H]12`, the LD50 [1] is reported as 71 mg/kg and the ED50 [4] is reported as “No activity detected up to a dose of 1/5 LD50 ip in mice”.

With `Cc1ccc([C@H]2c3ccccc3[C@H]3NCCC[C@@H]23)cc1N` the LD50 [1] was 45 mg/kg and the ED50 [4] was “No activity detected up to a dose of 1/5 LD50 ip in mice”.

In the case of `Cc1ccc([C@H]2c3cc(O)ccc3[C@H]3NCCC[C@@H]23)cc1`, the LD50 [1] is reported as 34 mg/kg and the ED50 [4] is reported as “No activity detected up to a dose of 1/5 LD50 ip in mice”.

Compound `Cc1ccc([C@@H]2c3ccccc3[C@H]3NCCC[C@@H]23)cc1` has an LD50 [1] of 60 mg/kg, a selectivity ratio [2] of 60 and an ED50 [3] of 1 mg/kg.

`Cc1cccc([C@@H]2c3ccccc3[C@H]3NCCC[C@@H]23)c1` showed an LD50 [1] of 21 mg/kg and an ED50 [3] of 0.3 mg/kg.

With `COc1cc2c(cc1OC)[C@@H]1[C@@H](CCCN1C)[C@H]2c1ccccc1` the LD50 [1] was 70 mg/kg and the ED50 [4] was “No activity detected up to a dose of 1/5 LD50 ip in mice”.

Compound `Cc1cccc([C@@H]2c3ccccc3[C@@H]3[C@H]2CCCN3C)c1` has an LD50 [1] of 134 mg/kg and an ED50 [3] of 5 mg/kg.

For `CN1CCC[C@H]2[C@@H](c3ccccc3F)c3ccccc3[C@H]21`, the LD50 [1] was 8 mg/kg and the ED50 [4] was “No activity detected up to a dose of 1/5 LD50 ip in mice”.

For `Cc1ccccc1[C@H]1c2ccccc2[C@H]2NCCC[C@@H]12`, the LD50 [1] was 52 mg/kg and the ED50 [4] was “No activity detected up to a dose of 1/5 LD50 ip in mice”.

For `Cc1ccc([C@H]2c3cc(O)ccc3[C@@H]3[C@H]2CCCN3C)cc1`, the LD50 [1] was 9 mg/kg and the ED50 [4] was “No activity detected up to a dose of 1/5 LD50 ip in mice”.

In the case of `COc1cc2c(cc1OC)[C@H]1NCCC[C@H]1[C@H]2c1ccc(N)cc1`, the LD50 [1] is reported as 94 mg/kg and the ED50 [4] is reported as “No activity detected up to a dose of 1/5 LD50 ip in mice”.

For `CN(C)c1ccc([C@H]2c3cc(O)ccc3[C@H]3NCCC[C@@H]23)cc1`, the LD50 [1] was 67 mg/kg and the ED50 [4] was “No activity detected up to a dose of 1/5 LD50 ip in mice”.

In the case of `CC(C)c1ccc([C@@H]2c3cc(O)ccc3[C@H]3NCCC[C@@H]23)cc1`, the LD50 [1] is reported as 50 mg/kg and the ED50 [4] is reported as “No activity detected up to a dose of 1/5 LD50 ip in mice”.

In the case of `CN1CCC[C@H]2[C@@H](c3ccc(F)cc3)c3ccccc3[C@H]21`, the LD50 [1] is reported as 22 mg/kg and the ED50 [4] is reported as “No activity detected up to a dose of 1/5 LD50 ip in mice”.

With `Nc1cccc([C@@H]2c3ccccc3[C@H]3NCCC[C@@H]23)c1` the LD50 [1] was 40 mg/kg, the selectivity ratio [2] was 20 and the ED50 [3] was 2 mg/kg.

With `CC(C)c1ccc([C@H]2c3cc(O)ccc3[C@H]3NCCC[C@@H]23)cc1` the LD50 [1] was 90 mg/kg and the ED50 [4] was “No activity detected up to a dose of 1/5 LD50 ip in mice”.

In the case of `COc1ccc2c(c1)[C@H](c1ccc(N(C)C)cc1)[C@@H]1CCCN[C@H]21`, the LD50 [1] is reported as 48 mg/kg and the ED50 [4] is reported as “No activity detected up to a dose of 1/5 LD50 ip in mice”.

With `COc1ccc2c(c1)[C@@H](c1ccc(N)cc1)[C@@H]1CCCN[C@H]21` the LD50 [1] was 60 mg/kg, the selectivity ratio [2] was 60 and the ED50 [3] was 1 mg/kg.

Work on `CN1CCC[C@H]2[C@@H](c3ccc(N)cc3)c3ccccc3[C@H]21` yielded an LD50 [1] of 7 mg/kg, a selectivity ratio [2] of 14 and an ED50 [3] of 0.5 mg/kg.

For `CN(C)c1ccc([C@@H]2c3cc(O)ccc3[C@H]3NCCC[C@@H]23)cc1`, the LD50 [1] was 159 mg/kg and the ED50 [4] was “No activity detected up to a dose of 1/5 LD50 ip in mice”.

In the case of `CN1CCC[C@H]2[C@@H](c3ccccc3)c3ccccc3[C@H]21`, the LD50 [1] is reported as 36 mg/kg and the ED50 [4] is reported as “No activity detected up to a dose of 1/5 LD50 ip in mice”.

With `Cc1ccc([C@@H]2c3cc(O)ccc3[C@@H]3[C@H]2CCCN3C)cc1` the LD50 [1] was 187 mg/kg and the ED50 [4] was “No activity detected up to a dose of 1/5 LD50 ip in mice”.

Compound `Nc1cccc([C@H]2c3ccccc3[C@H]3NCCC[C@@H]23)c1` has an LD50 [1] of 28 mg/kg and an ED50 [3] of 2 mg/kg.

With `CCCN1CCC[C@H]2[C@@H](c3ccccc3)c3ccccc3[C@H]21` the LD50 [1] was 90 mg/kg and the ED50 [4] was “No activity detected up to a dose of 1/5 LD50 ip in mice”.

For `COc1cc2c(cc1OC)[C@H]1NCCC[C@H]1[C@H]2c1ccccc1`, the LD50 [1] was 70 mg/kg and the ED50 [4] was “No activity detected up to a dose of 1/5 LD50 ip in mice”.

In the case of `FC(F)(F)c1ccccc1[C@H]1c2ccccc2[C@H]2NCCC[C@@H]12`, the LD50 [1] is reported as 24 mg/kg and the ED50 [4] is reported as “No activity detected up to a dose of 1/5 LD50 ip in mice”.

With `Nc1ccc([C@H]2c3cc(O)ccc3[C@H]3NCCC[C@@H]23)cc1` the LD50 [1] was 85 mg/kg and the ED50 [4] was “No activity detected up to a dose of 1/5 LD50 ip in mice”.

For `Cc1ccc([C@H]2c3ccccc3[C@@H]3[C@H]2CCCN3C)cc1`, the LD50 [1] was < 1 mg/kg and the ED50 [4] was “No activity detected up to a dose of 1/5 LD50 ip in mice”.

With `Cc1ccccc1[C@@H]1c2ccccc2[C@@H]2[C@H]1CCCN2C` the LD50 [1] was 106 mg/kg and the ED50 [3] was > 40 mg/kg.

With `Cc1cccc([C@H]2c3ccccc3[C@H]3NCCC[C@@H]23)c1` the LD50 [1] was 34 mg/kg and the ED50 [4] was “No activity detected up to a dose of 1/5 LD50 ip in mice”.

With `COc1ccc2c(c1)[C@@H](c1ccc(C)cc1)[C@@H]1CCCN(C)[C@H]21` the LD50 [1] was 67 mg/kg and the ED50 [4] was “No activity detected up to a dose of 1/5 LD50 ip in mice”.

For `Fc1ccc([C@H]2c3ccccc3[C@H]3NCCC[C@@H]23)cc1`, the LD50 [1] was 61 mg/kg and the ED50 [4] was “No activity detected up to a dose of 1/5 LD50 ip in mice”.

In the case of `c1ccc([C@H]2c3ccccc3[C@H]3NCCC[C@@H]23)cc1`, the LD50 [1] is reported as 50 mg/kg and the ED50 [4] is reported as “No activity detected up to a dose of 1/5 LD50 ip in mice”.

With `COc1ccc2c(c1)[C@H](c1ccc(C)cc1)[C@@H]1CCCN[C@H]21` the LD50 [1] was 54 mg/kg and the ED50 [4] was “No activity detected up to a dose of 1/5 LD50 ip in mice”.

In the case of `COc1ccc2c(c1)[C@H](c1ccc(C)cc1)[C@@H]1CCCN(C)[C@H]21`, the LD50 [1] is reported as 6 mg/kg and the ED50 [4] is reported as “No activity detected up to a dose of 1/5 LD50 ip in mice”.

Work on `Cc1ccc([C@H]2c3ccccc3[C@H]3NCCC[C@@H]23)cc1` yielded an LD50 [1] of 120 mg/kg, a selectivity ratio [2] of 6 and an ED50 [3] of 20 mg/kg.
